This note sets out measurements from ChEMBL document CHEMBL4627334, “Design, synthesis and biological evaluation of 4-(pyridin-4-yloxy)benzamide derivatives bearing a 5-methylpyridazin-3(2H)-one fragment” (Bioorg Med Chem Lett, 2020).

The term IC50 denotes the concentration that gives 50% inhibition. The inhibition is how much of the control response was suppressed.

The subject of assay [1] is HeLa. As to the kind of experiment: Antiproliferative activity against human HeLa cells assessed as reduction in cell viability after 72 hrs by MTT assay. Type of assay: functional, cell-based. In a few lines: (§1)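 Cells grown in DMEM/1640 with 10% FBS, seeded at about 4×10^3 per well and held 24 h at 37 °C, 5% CO2. Compounds diluted in medium or DMSO were added for 72 h, then MTT ([…]) was added for 3.5 h at 37 °C. Formazan was dissolved in DMSO and read at 492 nm against 630 nm. Triplicate wells, three runs, IC50 calculated.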
In general terms: Formazan colour is commonly taken as a measure of viable cells.

Assay [2] has as its system A549. As to the kind of experiment: Antiproliferative activity against human A549 cells assessed as reduction in cell viability after 72 hrs by MTT assay. Type of assay: functional, cell-based. The settings on record: A549, 72 h. Summed up:
as §1

Assay [3] deals with MCF7. As to the kind of experiment: Antiproliferative activity against human MCF7 cells assessed as reduction in cell viability after 72 hrs by MTT assay. The format is functional, cell-based. In a few lines:
as §1

The test system of assay [4] is HeLa. As to the kind of experiment: Antiproliferative activity against human HeLa cells assessed as inhibition of cell proliferation at 1.23 umol/L after 72 hrs by MTT assay relative to control. The format is functional. Summed up:
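Cells were cultured in medium with 10% FBS and seeded near 4×10^3 per well, 24 h before dosing. MTT (5 µg/mL) was added for 3.5 h at 37 °C, formazan dissolved in DMSO, and absorbance read at 492/630 nm.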

Assay [5] has as its target Hepatocyte growth factor receptor (Homo sapiens, UniProt P08581). Kind of assay: Inhibition of cMET (unknown origin) using FAM-labeled peptide as substrate pre-incubated for 5 to 10 mins followed by substrate addition and measured after 30 to 60 mins by mobility shift assay.
The subject of assay [6] is A549. As to the kind of experiment: Potency index, ratio of golvatinib IC50 to test compound IC50 for antiproliferative activity against human A549 cells. Type of assay: functional.
The subject of assay [7] is HeLa. As to the kind of experiment: Induction of apoptosis in human HeLa cells assessed as membrane swelling at 1 to 5 ug/L after 12 hrs by acridine orange staining based assay. The format is functional, cell-based. Summed up: (§2)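 HeLa cells were treated at 1 and 5 µg/L for 12 h, then stained with acridine orange. Morphology was compared with untreated control cells, scoring cytoplasmic contraction, membrane swelling and apoptotic bodies.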

In assay [8] the test system is HeLa. As to the kind of experiment: Induction of apoptosis in human HeLa cells after 12 hrs by acridine orange staining based assay. The format is functional, cell-based. In a few lines: as §2
In assay [9] the test system is HeLa. Kind of assay: Induction of apoptosis in human HeLa cells assessed as increase in apoptotic bodies at 1 to 5 ug/L after 12 hrs by acridine orange staining based assay. The format is functional, cell-based. In a few lines: as §2
Assay [10] concerns MCF7. Kind of assay: Potency index, ratio of golvatinib IC50 to test compound IC50 for antiproliferative activity against human MCF7 cells. The format is functional.
In assay [11] the test system is HeLa. As to the kind of experiment: Induction of apoptosis in human HeLa cells assessed as cytoplasmic contraction at 1 to 5 ug/L after 12 hrs by acridine orange staining based assay. The format is functional, cell-based. Summed up:
as §2

Assay [12] has as its system HeLa. Kind of assay: Potency index, ratio of golvatinib IC50 to test compound IC50 for antiproliferative activity against human HeLa cells. Type of assay: functional.
[13] abbreviates: Homo sapiens, HeLa, 72 h, read-out: IC50.
Where [14] appears, read: Homo sapiens, MCF7, 72 h, read-out: IC50.

Calls of active or inactive are those of the source. No cut-off for these calls is given here.

Sequence of Hepatocyte growth factor receptor (P08581 whole entry): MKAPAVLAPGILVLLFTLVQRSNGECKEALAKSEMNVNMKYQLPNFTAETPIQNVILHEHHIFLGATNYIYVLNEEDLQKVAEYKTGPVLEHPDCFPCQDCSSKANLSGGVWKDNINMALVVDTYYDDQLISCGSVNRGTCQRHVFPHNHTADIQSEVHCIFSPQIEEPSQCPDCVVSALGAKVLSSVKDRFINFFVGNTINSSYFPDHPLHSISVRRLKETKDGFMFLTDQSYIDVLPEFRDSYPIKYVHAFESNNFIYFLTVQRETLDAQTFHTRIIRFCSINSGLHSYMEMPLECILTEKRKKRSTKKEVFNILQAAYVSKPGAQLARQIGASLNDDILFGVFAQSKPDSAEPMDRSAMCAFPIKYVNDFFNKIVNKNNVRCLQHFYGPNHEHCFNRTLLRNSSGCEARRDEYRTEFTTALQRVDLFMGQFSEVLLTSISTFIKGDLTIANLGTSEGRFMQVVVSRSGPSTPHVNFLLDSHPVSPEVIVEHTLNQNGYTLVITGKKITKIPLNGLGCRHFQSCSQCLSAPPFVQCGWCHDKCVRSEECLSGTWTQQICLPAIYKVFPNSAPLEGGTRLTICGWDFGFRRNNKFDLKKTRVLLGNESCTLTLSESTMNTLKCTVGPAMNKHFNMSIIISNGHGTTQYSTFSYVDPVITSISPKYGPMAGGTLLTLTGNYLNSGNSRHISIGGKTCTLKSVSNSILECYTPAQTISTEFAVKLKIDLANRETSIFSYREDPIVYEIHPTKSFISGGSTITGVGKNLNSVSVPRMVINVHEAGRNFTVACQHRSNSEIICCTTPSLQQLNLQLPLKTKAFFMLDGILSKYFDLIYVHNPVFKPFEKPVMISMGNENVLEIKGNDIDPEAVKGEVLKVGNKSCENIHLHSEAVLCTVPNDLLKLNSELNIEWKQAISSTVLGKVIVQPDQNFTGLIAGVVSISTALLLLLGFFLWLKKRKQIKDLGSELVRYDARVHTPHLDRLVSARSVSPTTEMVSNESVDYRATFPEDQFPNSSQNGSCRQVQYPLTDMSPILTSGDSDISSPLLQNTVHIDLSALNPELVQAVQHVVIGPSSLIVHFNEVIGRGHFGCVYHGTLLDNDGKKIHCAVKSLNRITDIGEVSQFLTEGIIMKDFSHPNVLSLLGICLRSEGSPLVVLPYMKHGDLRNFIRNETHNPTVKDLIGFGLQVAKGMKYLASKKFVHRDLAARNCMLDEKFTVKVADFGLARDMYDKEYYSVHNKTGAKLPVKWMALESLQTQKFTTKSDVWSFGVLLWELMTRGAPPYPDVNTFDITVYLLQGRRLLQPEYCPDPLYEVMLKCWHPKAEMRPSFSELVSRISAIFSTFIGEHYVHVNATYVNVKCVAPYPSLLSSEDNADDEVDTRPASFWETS

For `CNC(=O)c1cc(Oc2ccc(NC(=O)c3nn(-c4cccc(C(F)(F)F)c4)c(=O)cc3C)cc2F)ccn1`, the IC50 in [1] (setting [13]) turned out to be 11.8 µM; in assay [2], 10.2 µM; in assay [3] (setting [14]) it was 45.8 µM.
The corresponding values for `CCCNC(=O)c1cc(Oc2ccc(NC(=O)c3nn(-c4cccc(C(F)(F)F)c4)c(=O)cc3C)cc2F)ccn1` are 8 µM, 9.24 µM and 30 µM.
On to `CCCNC(=O)c1cc(Oc2ccc(NC(=O)c3nn(-c4ccccc4OC(F)(F)F)c(=O)cc3C)cc2F)ccn1`, for which the concentration for half-maximal inhibition (IC50) in assay [1] (setting [13]) was 3.69 µM; in assay [2] it was 4.22 µM; in assay [3] (setting [14]), 7.42 µM.
For the molecule `CCNC(=O)c1cc(Oc2ccc(NC(=O)c3nn(-c4cccc(F)c4)c(=O)cc3C)cc2)ccn1`, the results for the concentration for half-maximal inhibition (IC50) in assay [1] (setting [13]), in assay [2] and in assay [3] (setting [14]) were 6.87 µM, 7.41 µM and 18.9 µM, respectively.
The corresponding values for `CCNC(=O)c1cc(Oc2ccc(NC(=O)c3nn(-c4ccccc4C)c(=O)cc3C)cc2)ccn1` are 27.3 µM, 34.8 µM and 44.3 µM.
For `Cc1ccc(-n2nc(C(=O)Nc3ccc(Oc4ccnc(C(=O)NCCc5cccs5)c4)cc3)c(C)cc2=O)cc1`, the IC50 in [1] (setting [13]) was 660 µM; in assay [2], 965 µM; in assay [3] (mcf7) it was “Not Active”.
On to `CN1CCN(C2CCN(C(=O)Nc3cc(Oc4ccc(NC(=O)C5(C(=O)Nc6ccc(F)cc6)CC5)c(F)c4)ccn3)CC2)CC1` [GOLVATINIB], for which the IC50 came to 4.14 µM in assay [1] (setting [13]), 6.89 µM in assay [2] and 20.6 µM in assay [3] (setting [14]). The inhibition at 1.23 µM in assay [4] was 20%.
As to `Cc1cc(=O)n(-c2cccc(C(F)(F)F)c2)nc1C(=O)Nc1ccc(Oc2ccnc(C(=O)NCCCN3CCOCC3)c2)cc1`, the IC50 in [1] (setting [13]) is 1.65 µM; in [2], 2.5 µM; in assay [5], over 10 µM; in [3] (setting [14]), 5.21 µM.
For `CCCNC(=O)c1cc(Oc2ccc(NC(=O)c3nn(-c4ccc(Br)cc4F)c(=O)cc3C)cc2F)ccn1`, the IC50 in assay [1] (setting [13]) is 53.5 µM; in [2], 235 µM; in assay [3] (mcf7), “Not Active”.
In the case of `Cc1cc(=O)n(-c2ccccc2OC(F)(F)F)nc1C(=O)Nc1ccc(Oc2ccnc(C(=O)NCCCN3CCOCC3)c2)cc1`, the “Ratio IC50” value in assay [6], in assay [10] and in assay [12] was 2.6 - 6.95 each time. The result in [7], in [9] and in assay [11] was Active. Also, the Activity entry in assay [1] and in assay [8] was “Dose-dependent effect” each time. Besides, the IC50 in assay [1] (setting [13]) was 1.15 µM; in assay [2], 1.03 µM; in assay [5] it was 0.807 µM; in assay [3] (setting [14]), 2.59 µM. Besides, the inhibition at 1.23 µM in assay [4] was over 50%.
Take `Cc1cc(=O)n(-c2ccc(Br)cc2F)nc1C(=O)Nc1ccc(Oc2ccnc(C(=O)NCCc3cccs3)c2)cc1`: the concentration for half-maximal inhibition (IC50) in assay [1] (setting [13]) is 387 µM; in [2], 585 µM; in assay [3] (setting [14]), 969 µM.
On to `Cc1cc(=O)n(-c2ccccc2OC(F)(F)F)nc1C(=O)Nc1ccc(Oc2ccnc(C(=O)NCCc3cccs3)c2)cc1`, for which the IC50 in assay [1] (setting [13]) is 434 µM; in [2] it was 876 µM; in assay [3] (mcf7), “Not Active”.
Regarding `Cc1ccc(-n2nc(C(=O)Nc3ccc(Oc4ccnc(C(=O)NCCCN5CCOCC5)c4)cc3)c(C)cc2=O)cc1`, the IC50 is 1.92 µM in assay [1] (setting [13]), 2.94 µM in [2], over 10 µM in assay [5] and 3.57 µM in [3] (setting [14]).
Take `CNC(=O)c1cc(Oc2ccc(NC(=O)c3nn(-c4ccccc4)c(=O)cc3C)cc2F)ccn1`: the IC50 result in assay [1] (hela) is “Not Active”; in assay [2] it was 40.8 µM; in assay [3] (mcf7), “Not Active”.
On to `CCNC(=O)c1cc(Oc2ccc(NC(=O)c3nn(-c4ccc(C)cc4)c(=O)cc3C)cc2)ccn1`, for which the IC50 in assay [1] (setting [13]) was determined as 10.7 µM; in assay [2] it was 11.6 µM; in [3] (setting [14]), 51.2 µM.
Consider `Cc1cc(=O)n(-c2ccc(Br)cc2F)nc1C(=O)Nc1ccc(Oc2ccnc(C(=O)NCCCN3CCOCC3)c2)cc1`, for which the IC50 in assay [1] (setting [13]) is 4.25 µM; in assay [2] it was 6.83 µM; in assay [5] it was over 10 µM; in assay [3] (setting [14]), 8.23 µM.
As to `CCNC(=O)c1cc(Oc2ccc(NC(=O)c3nn(-c4ccccc4OC(F)(F)F)c(=O)cc3C)cc2)ccn1`, the IC50 worked out at 3.99 µM in assay [1] (setting [13]), 5.28 µM in assay [2] and 15.5 µM in [3] (setting [14]).
With `CCCNC(=O)c1cc(Oc2ccc(NC(=O)c3nn(-c4cccc(F)c4)c(=O)cc3C)cc2F)ccn1`, the IC50 was 6.66 µM in assay [1] (setting [13]), 7.02 µM in [2] and 13.3 µM in [3] (setting [14]).
`CCNC(=O)c1cc(Oc2ccc(NC(=O)c3nn(-c4ccc(Br)cc4F)c(=O)cc3C)cc2)ccn1`: the results for the IC50 entry in assay [1] (hela), in assay [2] and in [3] (setting [14]) were “Not Active”, 34.5 µM and 35.1 µM, respectively.
For `CCNC(=O)c1cc(Oc2ccc(NC(=O)c3nn(-c4cccc(C(F)(F)F)c4)c(=O)cc3C)cc2)ccn1`, the IC50 in [1] (setting [13]) is 10.7 µM; in assay [2], 10 µM; in assay [3] (setting [14]), 40.6 µM.
The corresponding values for `CCCNC(=O)c1cc(Oc2ccc(NC(=O)c3nn(-c4ccccc4C)c(=O)cc3C)cc2F)ccn1` are 24.6 µM, 25.7 µM and 39.6 µM.
For `CNC(=O)c1cc(Oc2ccc(NC(=O)c3nn(-c4ccccc4Cl)c(=O)cc3C)cc2F)ccn1`, the half-maximal inhibitory concentration (IC50) in [1] (setting [13]) turned out to be 9.87 µM; in assay [2], 11.8 µM; in [3] (setting [14]), 136 µM.
Turning to `CCCNC(=O)c1cc(Oc2ccc(NC(=O)c3nn(-c4ccc(C)cc4)c(=O)cc3C)cc2F)ccn1`, the figures for the IC50 in assay [1] (setting [13]), in assay [2] and in assay [3] (setting [14]) were 14.2 µM, 18 µM and 34.6 µM, respectively.
Consider `Cc1cc(=O)n(-c2cccc(C(F)(F)F)c2)nc1C(=O)Nc1ccc(Oc2ccnc(C(=O)NCCc3cccs3)c2)cc1`, for which the half-inhibitory concentration (IC50) is 885 µM in assay [1] (setting [13]), 722 µM in assay [2] and “Not Active” in [3] (mcf7).
